Measurements taken from ChEMBL document CHEMBL1153905, “Functionalized 3-benzylidene-indolin-2-ones: inducers of NAD(P)H-quinone oxidoreductase 1 (NQO1) with antiproliferative activity” (Bioorg Med Chem, 2009).

Assays:
[1] = Ratio of induction of NQO1 activity to induction of CYP1 activity in mouse Hepa-1c1c7 cells at 5 nM after 48 hrs
[2] = target: T1, CYP1A1 (Mus musculus, UniProt P00184); test: Induction of CYP1A1 activity in mouse Hepa-1c1c7 cells assessed as induction ratio at 5 nM after 48 hrs by EROD assay relative to control; format: ADME, cell-based
T1 sequence (P00184 whole entry): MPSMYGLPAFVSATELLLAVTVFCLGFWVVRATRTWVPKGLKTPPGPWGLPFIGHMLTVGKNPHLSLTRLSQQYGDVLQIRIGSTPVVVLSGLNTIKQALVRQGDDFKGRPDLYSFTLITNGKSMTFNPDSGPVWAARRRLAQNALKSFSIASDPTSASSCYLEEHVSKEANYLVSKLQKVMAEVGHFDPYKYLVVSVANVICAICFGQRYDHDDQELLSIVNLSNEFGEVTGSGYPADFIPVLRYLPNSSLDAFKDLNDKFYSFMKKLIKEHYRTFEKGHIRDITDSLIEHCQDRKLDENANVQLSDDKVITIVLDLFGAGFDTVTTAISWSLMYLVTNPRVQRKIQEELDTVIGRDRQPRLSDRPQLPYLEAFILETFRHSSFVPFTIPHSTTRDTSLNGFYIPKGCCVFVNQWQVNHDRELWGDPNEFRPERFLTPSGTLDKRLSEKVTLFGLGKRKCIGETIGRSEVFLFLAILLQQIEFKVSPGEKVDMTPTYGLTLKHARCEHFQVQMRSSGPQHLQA
How it was run: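 Hepa1c1c7 cells were seeded at 10,000 per well and grown 24 h. They were then exposed 48 h to compound (final DMSO 0.5% v/v) at about 4 × the NQO1 CD. After a PBS wash, cells got 5 µM 7-ethoxyresorufin plus 2 mM salicylamide in medium, 37 °C, 40 min. Resorufin was read at ex 530/em 590 nm, corrected for compound fluorescence. Ratio = (F treated − blank)/(F DMSO control − blank); mean ± SD, n = 3.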

[3] = target: NAD(P)H dehydrogenase [quinone] 1 (Mus musculus) (UniProt Q64669); test: Induction of NQO1 activity in mouse Hepa-1c1c7 cells assessed as induction ratio at 5 nM after 48 hrs by MTT assay relative to control; format: cell-based
How it was run: (§1)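 Hepa1c1c7 cells, 10,000 per well, 24 h, were then treated 48 h (DMSO ≤0.5%). Digitonin/EDTA lysates were assayed for menadione-dependent MTT-formazan formation using a G6P/G6PDH NADPH-generating mix with FAD at pH 7.4. The reaction ran 5 min, was stopped with dicoumarol, and read at A590. Degree of induction = (A test − blank)/(A control − blank). Ratios were read off the induction–concentration plot at the EROD test concentration.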

[4] = Cytotoxicity against mouse Hepa-1c1c7 cells after 48 hrs by MTT assay; format: cell-based; settings: hepa-1c1c7, 48 h
How it was run: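 Murine hepatoma cells in α-MEM with 10% heat- and charcoal-treated fetal calf serum, passages 6–17; MTT read-out as for the cancer lines but with 48 h compound exposure. Highest concentration tested 25 µM. IC50 from survival-versus-concentration curve; mean and SD, n = 3.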

[5] = target: T1, CYP1A1; test: Induction of CYP1A1 activity in mouse Hepa-1c1c7 cells assessed as induction ratio at 0.1 uM after 48 hrs by EROD assay relative to control; format: ADME, cell-based
How it was run: (§2)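 About 10,000 Hepa1c1c7 cells/well cultured 24 h, then compound (0.5% DMSO final) for 48 h, at roughly 4 × the concentration doubling NQO1 activity. After PBS wash, cells given 5 µM 7-ethoxyresorufin plus 2 mM salicylamide, 37 °C, 40 min; resorufin fluorescence ex 530/em 590 nm, corrected for compound fluorescence. Ratio = (treated − blank)/(DMSO control − blank); mean ± SD, n = 3.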

[6] = target: NAD(P)H dehydrogenase [quinone] 1 (Mus musculus) (UniProt Q64669); test: Induction of NQO1 activity in mouse Hepa-1c1c7 cells assessed as induction ratio at 0.1 uM after 48 hrs by MTT assay relative to control; format: cell-based
How it was run: as §1

[7] = target: T1, CYP1A1; test: Induction of CYP1A1 activity in mouse Hepa-1c1c7 cells assessed as induction ratio at 10 uM after 48 hrs by EROD assay relative to control; format: ADME, cell-based
How it was run: as §2

[8] = target: NAD(P)H dehydrogenase [quinone] 1 (Mus musculus) (UniProt Q64669); test: Induction of NQO1 activity in mouse Hepa-1c1c7 cells assessed as induction ratio at 10 uM after 48 hrs by MTT assay relative to control; format: cell-based
How it was run: as §1

[9] = system: HCT-116; test: Cell cycle arrest in human HCT116 cells released from G1 block assessed as accumulation at sub G1 phase at 15 uM after 24 hrs by flow cytometry; format: functional
[10] = Selectivity ratio of IC50 for human CCL186 cells to IC50 for human HCT116 cells; format: ADME, cell-based, HCT-116; settings: CCL186 cells and HCT116 cells, read-out: Ratio IC50
How it was run: (§3)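 MTT assay. MCF7 and CCL186 cells were grown in EMEM/10% FBS, HCT116 in McCoy's 5A/10% FBS. Seeding was 10,000 (MCF7), 4000 (HCT116) and 5000 (CCL186) cells per well, 24 h. Compound exposure was 72 h, DMSO ≤1% final. MTT 0.5 mg/ml for 3 h, formazan dissolved in DMSO, A590. IC50 came from sigmoidal survival curves, with 3 separate occasions per concentration. Ratio = IC50 CCL186 / IC50 of the cancer line.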

[11] = system: MCF7; test: Antiproliferative activity against human MCF7 cells after 72 hrs by MTT assay; format: functional, cell-based; settings: MCF7, 72 h
How it was run: (§4)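 Cells seeded at 10,000 (MCF7), 4000 (HCT116) or 5000 (CCL186) per well and grown 24 h; MCF7 and CCL186 in EMEM with pyruvate, glutamine, 10% FBS; HCT116 in McCoy's 5A with 10% FBS. Compounds from DMSO stocks (≤1% DMSO final), 72 h exposure; MTT 0.5 mg/ml for 3 h, formazan in DMSO read at 590 nm. IC50 from sigmoidal survival curve, three separate occasions.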

[12] = system: HCT-116; test: Cell cycle arrest in human HCT116 cells released from G1 block assessed as accumulation at G1 phase at 15 uM after 24 hrs by flow cytometry; format: functional
[13] = target: NAD(P)H dehydrogenase [quinone] 1 (Mus musculus) (UniProt Q64669); test: Induction of NQO1 activity in mouse Hepa-1c1c7 cells assessed as induction ratio at 1 uM after 48 hrs by MTT assay relative to control; format: cell-based
How it was run: as §1

[14] = system: HCT-116; test: Cell cycle arrest in human HCT116 cells released from G1 block assessed as accumulation at G2/M phase at 15 uM after 24 hrs by flow cytometry; format: functional
[15] = system: HCT-116; test: Cell cycle arrest in human HCT116 cells released from G2 block assessed as accumulation at G2/M phase at 15 uM after 24 hrs by flow cytometry; format: functional
[16] = system: HCT-116; test: Cell cycle arrest in human HCT116 cells released from G2 block assessed as accumulation at sub G1 phase at 15 uM after 24 hrs by flow cytometry; format: functional
[17] = target: T1, CYP1A1; test: Induction of CYP1A1 activity in mouse Hepa-1c1c7 cells assessed as induction ratio at 1 uM after 48 hrs by EROD assay relative to control; format: ADME, cell-based
How it was run: as §2

[18] = system: HCT-116; test: Cell cycle arrest in human HCT116 cells released from G2 block assessed as accumulation at G1 phase at 15 uM after 24 hrs by flow cytometry; format: functional
[19] = Antiproliferative activity against human CCL186 cells after 72 hrs by MTT assay; format: cell-based; settings: CCL186, 72 h
How it was run: as §4

[20] = system: HCT-116; test: Antiproliferative activity against human HCT116 cells after 72 hrs by MTT assay; format: functional, cell-based; settings: HCT-116, 72 h
How it was run: as §4

[21] = system: HCT-116; test: Cell cycle arrest in human HCT116 cells released from G2 block assessed as accumulation at S phase at 15 uM after 24 hrs by flow cytometry; format: functional
[22] = system: MCF7; test: Selectivity ratio of IC50 for human CCL186 cells to IC50 for human MCF7 cells
How it was run: as §3

[23] = system: HCT-116; test: Cell cycle arrest in human HCT116 cells released from G1 block assessed as accumulation at S phase at 15 uM after 24 hrs by flow cytometry; format: functional
[24] = target: NAD(P)H dehydrogenase [quinone] 1 (Mus musculus) (UniProt Q64669); test: Induction of NQO1 activity in mouse Hepa-1c1c7 cells assessed as induction ratio at 0.05 uM after 48 hrs by MTT assay relative to control; format: cell-based
How it was run: as §1

[25] = target: T1, CYP1A1; test: Induction of CYP1A1 activity in mouse Hepa-1c1c7 cells assessed as induction ratio at 0.05 uM after 48 hrs by EROD assay relative to control; format: ADME, cell-based
How it was run: as §2

Sequence of NAD(P)H dehydrogenase [quinone] 1 (Mus musculus) (Q64669 whole entry): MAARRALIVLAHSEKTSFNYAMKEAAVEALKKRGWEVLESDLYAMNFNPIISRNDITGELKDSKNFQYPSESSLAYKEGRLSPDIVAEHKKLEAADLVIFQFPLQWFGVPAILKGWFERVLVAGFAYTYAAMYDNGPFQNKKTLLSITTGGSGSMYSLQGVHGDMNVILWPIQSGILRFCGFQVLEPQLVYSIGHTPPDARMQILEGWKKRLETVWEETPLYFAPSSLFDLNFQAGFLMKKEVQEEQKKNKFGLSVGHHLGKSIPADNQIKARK

fold induction at 48 h, 0.1 µM [5] | Ratio [6] | IC50 [11] [µM] | IC50 [20] [µM] | Compound | IC50 [4] [µM] | Activity [9] [%] | selectivity ratio [10] | Activity [12] [%] | Activity [14] [%] | Activity [15] [%] | Activity [16] [%] | Activity [18] [%] | IC50 [19] [µM] | Activity [21] [%] | Ratio IC50 [22] | Activity [23] [%] | also measured
 |  |  |  | O=C1Nc2cc(C(F)(F)F)ccc2/C1=C1\C(=O)Nc2ccc(F)cc21 | > 25 |  |  |  |  |  |  |  |  |  |  |  | Ratio [1]: 0.83; fold induction at 48 h, 0.005 µM [2]: 3.72; Ratio [3]: 3.09
1.22 | 2.74 |  |  | O=C1Nc2ccccc2/C1=C\c1ccc(C(F)(F)F)cc1 | 12 |  |  |  |  |  |  |  |  |  |  |  | 
 |  |  |  | O=C1Nc2ccccc2/C1=C\c1cc(O)ccc1O | > 25 |  |  |  |  |  |  |  |  |  |  |  | fold induction at 48 h, 10 µM [7]: 2.87; Ratio [8]: 7.69
 |  | 7.8 | 3.7 | COc1ccc2c(c1)NC(=O)/C2=C/c1ccc(OC)c(O)c1 | 9.8 | 5.26 | 1.4 | 17.49 | 56.49 | 43.57 | 15.54 | 26.01 | 11.3 | 15.36 | 3.1 | 21.13 | Ratio [13]: 4.34; fold induction at 48 h, 1 µM [17]: 1.05
1.44 | 2.8 |  |  | O=C1Nc2ccccc2/C1=C1\C(=O)Nc2ccccc21 [ISOINDIGO] | > 25 |  |  |  |  |  |  |  |  |  |  |  | 
 |  | 7.5 | 3.8 | O=C1Nc2cc(Cl)ccc2/C1=C\c1cccc(C(F)(F)F)c1 | 1.1 | 12.39 | 0.9 | 65.55 | 15.13 | 28.39 | 10.62 | 53.47 | 6.6 | 8.05 | 1.7 | 7.1 | Ratio [24]: 5.2; fold induction at 48 h, 0.05 µM [25]: 2.4
 |  |  |  | O=C1Nc2ccccc2/C1=C1\C(=O)Nc2cc(C(F)(F)F)ccc21 | > 25 |  |  |  |  |  |  |  |  |  |  |  | Ratio [1]: 0.99; fold induction at 48 h, 0.005 µM [2]: 3.01; Ratio [3]: 2.99
1.51 | 2.56 |  |  | COc1cccc(/C=C2/C(=O)Nc3cc(Cl)ccc32)c1 | > 25 |  |  |  |  |  |  |  |  |  |  |  | 
 |  | 8.9 | 8.4 | O=C1Nc2cc(F)ccc2/C1=C\c1cccc(C(F)(F)F)c1 | 2.2 | 12.68 | 0.8 | 64.93 | 14.58 | 25 | 2.49 | 64.15 | 7.5 | 8.82 | 0.9 | 8.04 | Ratio [24]: 3.31; fold induction at 48 h, 0.05 µM [25]: 1.23
